Measurements: ChEMBL document CHEMBL2417544, “Design, synthesis and biological evaluation of azithromycin glycosyl derivatives as potential antibacterial agents” (2013)
≈ marks a conversion by molar mass, not a printed value.

Key:
Type in all cases: functional
Streptococcus pneumoniae [1] = assay: Ratio of erythromycin A MIC80 to compound MIC80 for Streptococcus pneumoniae 746
Outline: (§1)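 Ratio of the reference macrolide's MIC80 (azithromycin or erythromycin A, tested in parallel) to the compound's MIC80. Both come from the same NCCLS broth dilution run: DMSO stocks serially diluted in medium, inoculated, 35 °C. MIC80 is the first well with about 80% lower growth than the drug-free control. Triplicate tests, means used.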

Streptococcus pneumoniae [2] = assay: Ratio of azithromycin MIC80 to compound MIC80 for Streptococcus pneumoniae 943; outline: as §1
Streptococcus pneumoniae [3] = assay: Ratio of erythromycin A MIC80 to compound MIC80 for Streptococcus pneumoniae 943; outline: as §1
Escherichia coli [4] = assay: Antibacterial activity against Escherichia coli ATCC 25922 by standard dilution assay
Outline: (§2)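 Broth dilution MIC per NCCLS guidance. Compounds dissolved in DMSO, serially diluted in growth medium, inoculated and incubated at 35 °C. MIC80 taken as the first well showing roughly 80% less growth than the drug-free well. Each test run three times; values are means of replicates.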

Escherichia coli [5] = assay: Antibacterial activity against Escherichia coli 236 by standard dilution assay; outline: as §2
Streptococcus pyogenes = assay: Antibacterial activity against Streptococcus pyogenes 447 by standard dilution assay; outline: as §2
Streptococcus pneumoniae [6] = assay: Antibacterial activity against Streptococcus pneumoniae 746 by standard dilution assay; outline: as §2
Staphylococcus aureus [7] = assay: Antibacterial activity against Staphylococcus aureus ATCC 25923 by standard dilution assay
Outline: (§3)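 Broth dilution MIC per NCCLS guidance. Compounds dissolved in DMSO, serially diluted in growth medium, inoculated and incubated at 35 °C. MIC80 read as the first well with about 80% less growth than the drug-free well. Erythromycin and azithromycin were run as positive controls. Each test was done three times, and values are means of the replicates.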

Staphylococcus aureus [8] = assay: Antibacterial activity against methicillin-resistant Staphylococcus aureus MRSA-1 by standard dilution assay; outline: as §3
Staphylococcus aureus [9] = assay: Antibacterial activity against methicillin-susceptible Staphylococcus aureus MSSA-1 by standard dilution assay; outline: as §3
Streptococcus pneumoniae [10] = assay: Antibacterial activity against Streptococcus pneumoniae 943 by standard dilution assay; outline: as §2
Staphylococcus aureus [11] = assay: Ratio of erythromycin A MIC80 to compound MIC80 for methicillin-susceptible Staphylococcus aureus MSSA-1; outline: as §1

| SMILES | Ratio (Streptococcus pneumoniae [1]) | Ratio (Streptococcus pneumoniae [2]) | Ratio (Streptococcus pneumoniae [3]) | MIC80 (Escherichia coli [4]) | MIC80 (Escherichia coli [5]) | MIC80 (Streptococcus pyogenes) | MIC80 (Streptococcus pneumoniae [6]) | MIC80 (Staphylococcus aureus [7]) | MIC80 (Staphylococcus aureus [8]) | MIC80 (Staphylococcus aureus [9]) | MIC80 (Streptococcus pneumoniae [10]) | Ratio (Staphylococcus aureus [11]) |
| --- | --- | --- | --- | --- | --- | --- | --- | --- | --- | --- | --- | --- |
| CC[C@H]1OC(=O)[C@H](C)[C@@H](O[C@H]2C[C@@](C)(OC)[C@@H](OC(=O)NCCO[C@@H]3O[C@H](CO)[C@H](O)[C@H](O)[C@H]3O)[C@H](C)O2)[C@H](C)[C@@H](O[C@@H]2O[C@H](C)C[C@H](N(C)C)[C@H]2O)[C@](C)(O)C[C@@H](C)CN(C)[C@H](C)[C@H]2OC(=O)O[C@@]21C | 8 | 4 | 8 | 128 µg/mL (≈ 125 µM) | 128 µg/mL (≈ 125 µM) | 64 µg/mL (≈ 62.5 µM) | 2 µg/mL (≈ 1.95 µM) | 32 µg/mL (≈ 31.2 µM) | 32 µg/mL (≈ 31.2 µM) | 4 µg/mL (≈ 3.91 µM) | 1 µg/mL (≈ 0.976 µM) |  |
| CC[C@H]1OC(=O)[C@H](C)[C@@H](O[C@H]2C[C@@](C)(OC)[C@@H](OC(=O)NCCO[C@@H]3O[C@H](CO)[C@@H](O[C@H]4O[C@H](CO)[C@@H](O)[C@H](O)[C@H]4O)[C@H](O)[C@H]3O)[C@H](C)O2)[C@H](C)[C@@H](O[C@@H]2O[C@H](C)C[C@H](N(C)C)[C@H]2O)[C@](C)(O)C[C@@H](C)CN(C)[C@H](C)[C@H]2OC(=O)O[C@@]21C |  |  |  | 256 µg/mL (≈ 216 µM) | 128 µg/mL (≈ 108 µM) | 32 µg/mL (≈ 27 µM) | 16 µg/mL (≈ 13.5 µM) | 32 µg/mL (≈ 27 µM) | 16 µg/mL (≈ 13.5 µM) | 16 µg/mL (≈ 13.5 µM) | 8 µg/mL (≈ 6.74 µM) |  |
| CC[C@H]1OC(=O)[C@H](C)[C@@H](O[C@H]2C[C@@](C)(OC)[C@@H](OC(=O)NCCO[C@@H]3O[C@H](CO)[C@@H](O)[C@H](O)[C@H]3O)[C@H](C)O2)[C@H](C)[C@@H](O[C@@H]2O[C@H](C)C[C@H](N(C)C)[C@H]2O)[C@](C)(O)C[C@@H](C)CN(C)[C@H](C)[C@H]2OC(=O)O[C@@]21C | 8 | 4 | 8 | 128 µg/mL (≈ 125 µM) | 64 µg/mL (≈ 62.5 µM) | 16 µg/mL (≈ 15.6 µM) | 2 µg/mL (≈ 1.95 µM) | 8 µg/mL (≈ 7.81 µM) | 16 µg/mL (≈ 15.6 µM) | 2 µg/mL (≈ 1.95 µM) | 1 µg/mL (≈ 0.976 µM) | 8 |
| CC[C@H]1OC(=O)[C@H](C)[C@@H](O[C@H]2C[C@@](C)(OC)[C@@H](OC(=O)NCCO[C@@H]3O[C@H](CO)[C@@H](O)[C@H]3O)[C@H](C)O2)[C@H](C)[C@@H](O[C@@H]2O[C@H](C)C[C@H](N(C)C)[C@H]2O)[C@](C)(O)C[C@@H](C)CN(C)[C@H](C)[C@H]2OC(=O)O[C@@]21C |  |  |  | 128 µg/mL (≈ 129 µM) | 64 µg/mL (≈ 64.4 µM) | 64 µg/mL (≈ 64.4 µM) | 8 µg/mL (≈ 8.05 µM) | 4 µg/mL (≈ 4.02 µM) | 8 µg/mL (≈ 8.05 µM) | 8 µg/mL (≈ 8.05 µM) | 4 µg/mL (≈ 4.02 µM) |  |
| CC[C@H]1OC(=O)[C@H](C)[C@@H](O[C@H]2C[C@@](C)(OC)[C@@H](OC(=O)NCCO[C@@H]3O[C@H](CO)[C@@H](O[C@@H]4O[C@H](CO)[C@@H](O)[C@H](O)[C@H]4O)[C@H](O)[C@H]3O)[C@H](C)O2)[C@H](C)[C@@H](O[C@@H]2O[C@H](C)C[C@H](N(C)C)[C@H]2O)[C@](C)(O)C[C@@H](C)CN(C)[C@H](C)[C@H]2OC(=O)O[C@@]21C |  |  |  | 256 µg/mL (≈ 216 µM) | 128 µg/mL (≈ 108 µM) | 64 µg/mL (≈ 53.9 µM) | 16 µg/mL (≈ 13.5 µM) | 16 µg/mL (≈ 13.5 µM) | 32 µg/mL (≈ 27 µM) | 32 µg/mL (≈ 27 µM) | 8 µg/mL (≈ 6.74 µM) |  |
| CC[C@H]1OC(=O)[C@H](C)[C@@H](O[C@H]2C[C@@](C)(OC)[C@@H](O)[C@H](C)O2)[C@H](C)[C@@H](O[C@@H]2O[C@H](C)C[C@H](N(C)C)[C@H]2O)[C@](C)(O)C[C@@H](C)C(=O)[C@H](C)[C@@H](O)[C@]1(C)O [ERYTHROMYCIN] |  |  |  | 256 µg/mL (≈ 349 µM) | 256 µg/mL (≈ 349 µM) | 32 µg/mL (≈ 43.6 µM) | 16 µg/mL (≈ 21.8 µM) | 16 µg/mL (≈ 21.8 µM) | 16 µg/mL (≈ 21.8 µM) | 16 µg/mL (≈ 21.8 µM) | 8 µg/mL (≈ 10.9 µM) |  |
| CC[C@H]1OC(=O)[C@H](C)[C@@H](O[C@H]2C[C@@](C)(OC)[C@@H](OC(=O)NCCO[C@@H]3OC[C@@H](O)[C@H](O)[C@H]3O)[C@H](C)O2)[C@H](C)[C@@H](O[C@@H]2O[C@H](C)C[C@H](N(C)C)[C@H]2O)[C@](C)(O)C[C@@H](C)CN(C)[C@H](C)[C@H]2OC(=O)O[C@@]21C |  |  |  | 256 µg/mL (≈ 257 µM) | 64 µg/mL (≈ 64.4 µM) | 16 µg/mL (≈ 16.1 µM) | 4 µg/mL (≈ 4.02 µM) | 8 µg/mL (≈ 8.05 µM) | 16 µg/mL (≈ 16.1 µM) | 16 µg/mL (≈ 16.1 µM) | 2 µg/mL (≈ 2.01 µM) |  |
| CC[C@H]1OC(=O)[C@H](C)[C@@H](O[C@H]2C[C@@](C)(OC)[C@@H](OC(=O)NCCO[C@@H]3O[C@H](CO)[C@@H](O)[C@H](O)[C@@H]3O)[C@H](C)O2)[C@H](C)[C@@H](O[C@@H]2O[C@H](C)C[C@H](N(C)C)[C@H]2O)[C@](C)(O)C[C@@H](C)CN(C)[C@H](C)[C@H]2OC(=O)O[C@@]21C |  |  |  | 128 µg/mL (≈ 125 µM) | 64 µg/mL (≈ 62.5 µM) | 32 µg/mL (≈ 31.2 µM) | 4 µg/mL (≈ 3.91 µM) | 8 µg/mL (≈ 7.81 µM) | 8 µg/mL (≈ 7.81 µM) | 8 µg/mL (≈ 7.81 µM) | 4 µg/mL (≈ 3.91 µM) |  |
| CC[C@H]1OC(=O)[C@H](C)[C@@H](O[C@H]2C[C@@](C)(OC)[C@@H](O)[C@H](C)O2)[C@H](C)[C@@H](O[C@@H]2O[C@H](C)C[C@H](N(C)C)[C@H]2O)[C@](C)(O)C[C@@H](C)CN(C)[C@H](C)[C@@H](O)[C@]1(C)O [AZITHROMYCIN] |  |  |  | 256 µg/mL (≈ 342 µM) | 256 µg/mL (≈ 342 µM) | 32 µg/mL (≈ 42.7 µM) | 8 µg/mL (≈ 10.7 µM) | 16 µg/mL (≈ 21.4 µM) | 16 µg/mL (≈ 21.4 µM) | 2 µg/mL (≈ 2.67 µM) | 4 µg/mL (≈ 5.34 µM) |  |
| CC[C@H]1OC(=O)[C@H](C)[C@@H](O[C@H]2C[C@@](C)(OC)[C@@H](OC(=O)NCCO[C@@H]3O[C@@H](C)[C@H](O)[C@@H](O)[C@H]3O)[C@H](C)O2)[C@H](C)[C@@H](O[C@@H]2O[C@H](C)C[C@H](N(C)C)[C@H]2O)[C@](C)(O)C[C@@H](C)CN(C)[C@H](C)[C@H]2OC(=O)O[C@@]21C |  |  |  | 128 µg/mL (≈ 127 µM) | 128 µg/mL (≈ 127 µM) | 64 µg/mL (≈ 63.5 µM) | 8 µg/mL (≈ 7.93 µM) | 16 µg/mL (≈ 15.9 µM) | 8 µg/mL (≈ 7.93 µM) | 2 µg/mL (≈ 1.98 µM) | 4 µg/mL (≈ 3.97 µM) | 8 |
